# Bioassay records from PubChem BioAssay.
# This is a sample that favours compounds with a hit; in the whole collection about 2% have one here.
# CRFR2-BP ag: agonists of CRF-BP/CRF-R2 complex, primary screen, cell-based, HEK293, calcium dye fluorescence, uHTS; 0.46% of 350,000 active; CRF-binding protein / CRF receptor 2 complex (human); calcium dye fluorescence (FLIPR); percent of saturating CRF peptide response; AID 588473, 2011; activation, % at 13.2 µM;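 active means activation of at least 50%, plus an integration ratio under a set limit after plate pattern correction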;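 further: plate controls were neutral control wells without compound for no effect and CRF at EC100 for full effect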
# CRFR2-BP antag: antagonists of CRF-BP/CRF-R2 complex, primary screen, cell-based, HEK293, calcium dye fluorescence, uHTS. CRF-induced calcium fluorescence. inhibition, % at 11.8 µM. 0.59% of 350,000 active. AID 588475, 2011;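 active means inhibition of the ligand-induced calcium signal above about 50% at the single tested concentration, limit read from the data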
# TRPML3 agonist: human TRPML3 channel agonists, primary screen, cell-based, HEK293 TRPML3-YFP, Fluo-8 calcium fluorescence, 3 µM. 0.29% of 220,000 active. activation, % at 3 µM. 100% = the carbachol control signal. Mucolipin-3 (Homo sapiens), Q8TDD5;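 active means activation above its plate's cutoff, the mean activation of the plate's test wells plus 3 SD, cut at about 12% in these data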;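 further: 0% = DMSO only wells and 100% = carbachol wells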
#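 Material: HEK293 cells stably carrying human TRPML3-YFP; compound dosing: single dose, 3 µM final nominal compound, 0.3% DMSO final; incubation: 1-h 37 °C dye load, 5-s basal, 120-s post-compound reads; technique: Fluo-8 intracellular calcium fluorescence, excitation 470-495 nm, emission 515-575 nm; read-out basis: percent activation from peak-to-basal fluorescence ratio, scaled between DMSO and carbachol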
# zfTRPN1 agonist: zebrafish TRPN1 channel agonists, primary screen, cell-based, HEK293, calcium fluorescence. HEK293 zebrafish TRPN1-YFP, Fluo-8 calcium fluorescence; 100% = response to 87 µM carbachol. activation, % at 3 µM. 0.18% of 220,000 active;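 active means activation above its plate's cutoff, the mean activation of test wells on that plate plus 3 SD, cut at about 19% in these data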;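 further: 0% = DMSO alone and 100% = 87 µM carbachol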
#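 Material – zebrafish TRPN1-YFP in HEK293 cells · Doses – 3 µM single point · Schedule – dye 1 h 37 °C plus 30 min RT · Signal – Fluo-8 calcium fluorescence, excitation 470-495 nm, emission 515-575 nm · Read-out – % activation versus carbachol response · Control set – carbachol high, DMSO low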
# GPR7 antag: GPR7 receptor antagonists, primary screen, cell-based, fluorescence, single concentration; Neuropeptides B/W receptor type 1 (Homo sapiens), P48145; GPR7-expressing cells, fluorescence antagonist assay; inhibition, % at 4.4 µM; 1.1% of 290,000 active; in the data active means inhibition above about 16%, passing the limit was not always enough;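 further: cells stimulated with the agonist NPW; 0% = agonist with vehicle and 100% = vehicle without agonist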
# Target sequence (P48145 whole entry, looked up): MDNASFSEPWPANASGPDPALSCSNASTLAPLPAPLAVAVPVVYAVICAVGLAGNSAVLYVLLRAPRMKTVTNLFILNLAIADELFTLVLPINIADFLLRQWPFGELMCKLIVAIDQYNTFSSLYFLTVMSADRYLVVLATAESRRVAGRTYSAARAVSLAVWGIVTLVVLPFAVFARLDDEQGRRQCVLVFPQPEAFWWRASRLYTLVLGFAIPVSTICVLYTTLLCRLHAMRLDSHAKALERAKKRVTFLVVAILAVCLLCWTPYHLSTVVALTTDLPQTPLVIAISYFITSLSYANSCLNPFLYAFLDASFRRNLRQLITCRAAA
# GPR7 antag conf: GPR7 receptor antagonists, confirmation, cell-based, fluorescence, single concentration; AID 1952, 2009; 52% of 2,400 active; GPR7-expressing cells, calcium fluorescence antagonist mode; inhibition, % at 4.4 µM; shares compounds with GPR7 antag; in the data active means inhibition above about 24%;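 further: stimulated with the GPR7 agonist NPW; 0% = agonist plus vehicle and 100% = vehicle alone without agonist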
# MCHR1 antag: MCHR1 antagonists in cells, counter-screen for GPR7 antagonist project, cell-based, fluorescence, human; AID 2148, 2009; 62% of 2,400 active; shares compounds with GPR7 antag; inhibition, % at 4.4 µM; MCHR1-expressing cells, fluorescence antagonist assay; in the data active means inhibition above about 22%;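 further: 0% = vehicle with agonist and 100% = vehicle without agonist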
# * marks the source's active call; other numbers are inactive results; . = no result shown.
SMILES,CRFR2-BP ag,CRFR2-BP antag,TRPML3 agonist,zfTRPN1 agonist,GPR7 antag,GPR7 antag conf,MCHR1 antag
COc1cccc(CNC(=O)CN2C(=O)COc3ccc(S(=O)(=O)N4CCOCC4)cc32)c1,-1,-6,.,.,32*,-9,3
CN(Cc1ccccn1)C(=O)CC1C(=O)NCCN1Cc1cccc(Oc2ccccc2)c1 (configuration not stated),-1,-29,0,0,26*,-6,5
COc1ccc(OCc2nc(C#N)c(N3CCN(c4ccc(OC)cc4)CC3)o2)cc1,-1,9,1,0,43*,48*,50*
COCCCNC(=S)N1CCC(NC(=O)Nc2ccc(C)cc2)CC1,-1,4,0,0,21*,0,1
Fc1cccc(CO/N=C/c2c(-c3ccccc3)nc3ccc(Cl)cn23)c1,8,-8,0,-1,-8,.,.
Cc1ccc(N2C(=O)C3C4C=CC(CNC(=S)Nc5ccc(Cl)cc5)(O4)C3C2=O)cc1 (configuration not stated),4,-26,0,-3,21*,29*,19
CC(C)c1nc2ccccc2n1CC(O)COC1CCCCC1 (configuration not stated),-4,18,1,-1,5,.,.
CSc1nnc(C)c(/C=C/NOCc2ccc(Cl)cc2)n1,1,28,1,1,15,.,.
O=C(Nc1ccc2nc3ccccc3nc2c1)c1ccc(Br)cc1,0,-2,1,1,-8,.,.
COCC(C)NC(=O)c1cc2c(ccc3ccccc32)oc1=O (configuration not stated),-2,5,.,.,-6,.,.
O=C(NCCc1ccccc1)C1(c2ccccc2)CCCC1,-1,5,.,.,-13,.,.
CCOCCCNCc1cc(Br)ccc1OCc1ccccc1,-2,3,1,1,38*,36*,42*
O=C(CSc1nnc(-c2ccc(Cl)cc2)n1Cc1ccco1)NCc1ccc2c(c1)OCO2,-2,29,-2,-2,34*,32*,24*
COc1ccc(C(OCC(O)CNCCc2ccccc2)c2ccc(OC)cc2)cc1 (configuration not stated),6,-12,.,.,61*,35*,53*
Cc1cc(OCC(=O)OCC(=O)NCc2cccs2)ccc1Cl,-5,5,.,.,.,.,.
CC1(C)N=C(N)N=C(N)N1c1ccc(CCCCc2ccccc2)cc1,1,-1,.,.,.,.,.
CN1CCN(c2ccc(Cl)cc2NC(=O)/C=C/c2cccc(F)c2)CC1,4,-72,1,4,27*,43*,28*
O=C(Nc1ccccc1)Nc1ccc2snnc2c1,16,-3,11,21*,25*,27*,60*
Cc1cccc(NC(=O)CSc2nnc(CNC(=O)c3ccco3)n2C)c1,0,10,.,.,-15,.,.
CCCCCc1ccc(OCCC[n+]2ccccc2)c(CCCCC)c1,15,-15,-1,-2,6,.,.
O=C(CN1C(=O)COc2ccc(S(=O)(=O)N3CCCC3)cc21)NC1CCCCCCC1,.,.,-1,-1,27*,-3,5
CCCOc1ccc(C(=O)NNC(=S)NC(=O)c2cccs2)cc1,113*,-21,.,.,52*,42*,37*
Cc1cc(C(=O)OCC(=O)NC2(C#N)CCCCC2)c(C)o1,0,2,.,.,.,.,.
COc1ccc(S(=O)(=O)N(C)c2ccc(C(=O)N3CCN(c4ccccc4)CC3)cc2)cc1OC,-1,6,.,.,0,.,.
Cc1nnc(NC(=O)c2cc(S(=O)(=O)N3CCCCC3)ccc2Cl)s1,0,-8,.,.,-3,.,.
SMILES,CRFR2-BP ag,CRFR2-BP antag,TRPML3 agonist,zfTRPN1 agonist,GPR7 antag,GPR7 antag conf,MCHR1 antag
COc1ccccc1CNC(=O)CN(C)Cc1ccc(SC)cc1,-1,2,.,.,26*,37*,36*
COc1ccc(-c2noc(CN3CCCCC3c3nccn3C)n2)cc1 (configuration not stated),0,17,-1,-1,41*,35*,20
O=C(Nc1cccc2ncccc12)c1cc(Br)ccc1Cl,1,-3,.,.,-4,.,.
CCCC(c1nnnn1Cc1ccco1)N1CCN(c2ccccc2)CC1 (configuration not stated),1,-6,0,-1,8,.,.
CCC(=O)OCC(=O)c1c(N)n(Cc2ccccc2)c(=O)n(C)c1=O,-1,44,1,1,-5,.,.
Cn1c(/C(C#N)=C(\O)c2cccc(F)c2)nc2ccccc21,-1,-1,.,.,0,.,.
COc1cc(NC(=O)CN2CCN(CC(=O)Nc3ccccc3OC)CC2)cc(OC)c1,-3,6,.,.,-3,.,.
COc1ccc(-c2nsc(SCC(=O)Nc3ccc4c(c3)OCO4)n2)cc1,-1,-9,1,2,1,.,.
CCCN(CC(=O)Nc1ccccc1C)C(=O)Cc1n[nH]c(=O)c2ccccc12,0,-1,.,.,.,.,.
CC(C(=O)Nc1ccc2c(c1)OCCO2)c1ccc([N+](=O)[O-])cc1 (configuration not stated),110*,-68,13*,20*,47*,70*,51*
CCC(NC(=O)c1[nH]c(C)c(C(C)=O)c1C)c1ccc(Br)cc1 (configuration not stated),0,-7,.,.,29*,-7,10
S=C(NCCc1ccccc1)Nc1ccc(Cl)cc1,15,18,1,2,-12,.,.
